Experiments:
[1] = Cytotoxicity against human CRL8155 cells assessed as growth inhibition after 48 hrs by Alamar blue assay; format: cell-based; settings: for EC50: Homo sapiens, CRL8155, 48 h; for EC90: human, crl8155, 48 h
In short: (§1)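 CRL-8155 lymphoblasts or HepG2 hepatocellular carcinoma cells are exposed 48 h to serial compound dilutions in quadruplicate. Growth is read with Alamar Blue, and 50% and 90% inhibitory concentrations come from nonlinear regression. Quinacrine is the control.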

[2] = system: HepG2; test: Cytotoxicity against human HepG2 cells assessed as growth inhibition after 48 hrs by Alamar blue assay; format: cell-based; settings: for EC50: Homo sapiens, HepG2, 48 h; for EC90: human, hepg2, 48 h; in short: as §1
[3] = Selectivity index, ratio of EC50 for human HepG2 cells to EC50 for Trypanosoma brucei brucei BF427; format: toxicity; settings: read-out: Ratio EC50
[4] = Stability in human liver microsomes assessed as compound remaining at 1.5 uM in presence of NADPH measured after 60 mins by liquid chromatography/tandem mass spectrometric analysis; format: ADME, microsome; settings: read-out: Stability
In short: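 Pooled liver microsomes (0.5 mg/mL) are preincubated 5 min at 37 °C in 0.16 M KH2PO4 with 1 mM NADPH, then test compound is added at 1.5 μM. Aliquots are quenched with 4 volumes of acetonitrile at 0, 5, 10, 15, 30 and 60 min and analyzed by LC-MS/MS. Percent remaining at 5 or 60 min is given when t1/2 is outside the 5–60 min range. Controls: testosterone, dextromethorphan.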

[5] = system: Trypanosoma brucei brucei; test: Antitrypanosomal activity against Trypanosoma brucei brucei BF427 assessed as growth inhibition measured after 48 hrs by Alamar blue assay; format: functional; settings: BF427, 48 h
In short: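 Bloodstream-form parasites in HMI-9 medium are exposed to serial compound dilutions in triplicate. Viability is read with Alamar Blue at 48 h. EC50 and EC90 come from nonlinear regression. Pentamidine isethionate is the control.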

[6] = system: Liver; test: Half life in mouse liver microsomes at 1.5 uM in presence of NADPH by liquid chromatography/tandem mass spectrometric analysis; format: ADME, microsome
[7] = Selectivity index, ratio of EC50 for human CRL8155 cells to EC50 for Trypanosoma brucei brucei BF427; format: toxicity; settings: read-out: Ratio EC50
[8] = Stability in mouse liver microsomes assessed as compound remaining at 1.5 uM in presence of NADPH measured after 5 mins by liquid chromatography/tandem mass spectrometric analysis; format: ADME, microsome; settings: read-out: Stability
[9] = system: Liver; test: Half life in human liver microsomes at 1.5 uM in presence of NADPH by liquid chromatography/tandem mass spectrometric analysis; format: ADME, microsome
[10] = Ratio of drug level in brain to plasma in mouse at 5 mg/kg, ip administered as single dose measured at 1 hr post dose by liquid chromatography/tandem mass spectrometric analysis; format: ADME, organism-based
In short: (§2)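 Single ip dose of 5 mg/kg in 5% DMSO/7% Tween 80/3% EtOH in 0.9% saline, three mice per compound (six for one compound). At 1 h, plasma is separated by centrifugation and brain homogenized in acetonitrile. Both are quantified by LC-MS/MS, with brain corrected for 3% v/w blood. Brain/plasma ratio is reported as mean ± SEM.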

[11] = Drug level in mouse brain at 5 mg/kg, ip administered as single dose measured at 1 hr post dose by liquid chromatography/tandem mass spectrometric analysis; format: ADME, organism-based; settings: read-out: Drug uptake; in short: as §2
[12] = Drug level in mouse plasma at 5 mg/kg, ip administered as single dose measured at 1 hr post dose by liquid chromatography/tandem mass spectrometric analysis; format: ADME, organism-based; in short: as §2

SMILES	EC50 [1]	EC90 [1]	EC50 [2]	EC90 [2]	selectivity ratio [3]	remaining at 1 h, 1.5 µM [4]	EC50 [5]	EC90 [5]	t1/2 [6]	selectivity ratio [7]	remaining at 5 min, 1.5 µM [8]	t1/2 [9]	BPR [10]	concentration at 1 h [11]	concentration at 1 h [12]
O=C(Nc1ccc2sc(-c3ccccc3)nc2c1)N1CCCCC1	> 50 µM	> 50 µM	> 50 µM	> 50 µM	> 137	62%	0.366 µM	0.809 µM	17 min	> 137					
O=C(NCCc1nc(-c2cccc(F)c2)cs1)N1CCC(F)CC1	> 50 µM	> 50 µM	> 50 µM	> 50 µM	> 1370		0.0366 µM	0.0575 µM	< 5 min	> 1370	5.5%	5.6 min			
O=C(Nc1ccc2sc(-c3ccc(F)c(F)c3)nc2c1)N1CCC(F)(F)C1	> 50 µM	> 50 µM	> 50 µM	> 50 µM	> 54		0.934 µM	1.66 µM		> 54			7.92	21700 nM	2810 nM
O=C(NCCc1nc(-c2cccc(F)c2)cs1)N1CCCC(F)(F)C1	> 50 µM	> 50 µM	> 50 µM	> 50 µM	> 463		0.108 µM	0.168 µM	< 5 min	> 463	14%	5.1 min			
O=C(Nc1ccc2sc(-c3ccccc3)nc2c1)c1ccccc1						53%	2.38 µM	7.74 µM	50 min						
O=C(Nc1ccc2sc(-c3cccc(F)c3)nc2c1)N1CCCCC1	> 50 µM	> 50 µM	> 50 µM	> 50 µM	> 287		0.174 µM	0.602 µM	11 min	> 287		8.9 min			
O=C(Nc1ccc2sc(-c3ccccc3)nc2c1)c1cccs1	> 50 µM	> 50 µM	> 50 µM	> 50 µM	> 57		0.882 µM	2.13 µM		> 57					
O=C(NCCc1nc(-c2cccc(F)c2)cs1)N1CCC(F)(F)CC1	> 50 µM	> 50 µM	> 50 µM	> 50 µM	> 305		0.164 µM	0.23 µM	< 5 min	> 305	20%	5.8 min			
O=C(Nc1ccc2sc(-c3ccccc3F)nc2c1)N1CCCCC1	> 50 µM	> 50 µM	> 50 µM	> 50 µM	> 53		0.935 µM	1.14 µM		> 53					
O=C(Nc1ccc2oc(-c3ccccc3)nc2c1)c1ccccc1							> 10 µM	> 10 µM	17 min			60 min			
C[C@]12CC[C@H]3[C@@H](CCC4=CC(=O)CC[C@@]43C)[C@@H]1CC[C@@H]2O [TESTOSTERONE]									5.26 min			22.7 min			
O=C(Nc1ccc2sc(-c3ccc(F)c(F)c3)nc2c1)N1CC[C@@H](F)C1	> 50 µM	> 50 µM	> 50 µM		> 153		0.326 µM	0.491 µM		> 153				6350 nM	1200 nM
O=C(Nc1ccc2sc(-c3ccc(F)cc3)nc2c1)N1CCCCC1	> 50 µM	> 50 µM	> 50 µM	> 50 µM	> 117		0.427 µM	0.737 µM		> 117					
O=C(Nc1ccc2sc(-c3ccc(F)c(F)c3)nc2c1)N1CCC(F)CC1	> 50 µM	> 50 µM	> 50 µM	> 50 µM	> 147		0.341 µM	0.596 µM		> 147				2520 nM	2510 nM
O=C(Nc1ccc2sc(-c3cccc(F)c3)nc2c1)N1CCCC1	> 50 µM	> 50 µM	> 50 µM	> 50 µM	> 316		0.158 µM	0.391 µM	12 min	> 316		37 min		2280 nM	2220 nM
CC(C)(CNC(=O)N1CCCCC1)c1nc(-c2ccccc2)cs1							1.3 µM	2.4 µM	< 5 min		0%				

SMILES	EC50 [1]	EC90 [1]	EC50 [2]	EC90 [2]	selectivity ratio [3]	remaining at 1 h, 1.5 µM [4]	EC50 [5]	EC90 [5]	t1/2 [6]	selectivity ratio [7]	remaining at 5 min, 1.5 µM [8]	t1/2 [9]	BPR [10]	concentration at 1 h [11]	concentration at 1 h [12]
COc1ccc2c(c1)[C@]13CCCC[C@@H]1[C@H](C2)N(C)CC3 [DEXTROMETHORPHAN]									7.79 min			39.15 min			
O=C(Nc1ccc2sc(-c3ccc(F)cc3)nc2c1)N1CCCC1	> 50 µM	> 50 µM	> 50 µM	> 50 µM	> 133		0.375 µM	0.895 µM		> 133					
O=C(NCCc1nc(-c2ccccc2)cs1)N1CCCCC1													0.613		
O=C(NCCc1nc(-c2ccccc2)cs1)c1ccccc1													0.3		
O=C(NCCc1nc(-c2cccc(F)c2)cs1)N1CCCC(F)C1 (stereo not drawn)	> 50 µM	> 50 µM	> 50 µM	> 50 µM	> 1750		0.0285 µM	0.0557 µM	< 5 min	> 1750	18%	10 min			
O=C(Nc1ccc2oc(-c3ccccc3)nc2c1)N1CCCC1							5.25 µM	> 10 µM						397 nM	270 nM
O=C(Nc1ccc2sc(-c3ccc(F)c(F)c3)nc2c1)N1CCCCC1	> 50 µM	> 50 µM	> 50 µM	> 50 µM	> 224		0.223 µM	0.282 µM		> 224				1290 nM	2520 nM
N=C(N)c1ccc(OCCCCCOc2ccc(C(=N)N)cc2)cc1	45.4 µM	> 100 µM	> 100 µM	> 100 µM	> 93000		0.00105 µM	0.00354 µM		> 43200					
CN(C)C1CCN(C(=O)Nc2ccc3sc(-c4ccc(F)c(F)c4)nc3c2)C1 (stereo not drawn)							1.7 µM	1.95 µM						3000 nM	780 nM
O=C(Nc1ccc2sc(-c3cccc(F)c3F)nc2c1)N1CCCC1	> 50 µM	> 50 µM	> 50 µM	> 50 µM	> 273		0.183 µM	0.394 µM		> 273				2310 nM	1300 nM
O=C1CCN(C(=O)NCCc2nc(-c3cccc(F)c3)cs2)CC1	> 50 µM	> 50 µM	> 50 µM	> 50 µM	> 75		0.667 µM	0.813 µM		> 75					
O=C(Nc1ccc2oc(-c3ccccc3)nc2c1)N1CCCCC1						77%	2.8 µM	9.3 µM	11 min						
CC(C)(Cc1csc(-c2ccccc2)n1)NC(=O)N1CCCCC1							7.84 µM	9.9 µM	< 5 min		0%				
S=C(NCCc1nc(-c2ccccc2)cs1)c1ccccc1							1.44 µM	2.63 µM	< 5 min		0%				
O=C(Nc1ccc2sc(-c3ccc(F)c(F)c3)nc2c1)N1CCC(C(F)(F)F)C1 (stereo not drawn)							1.69 µM	4.88 µM						1970 nM	4150 nM
O=C(Nc1ccc2sc(-c3ccccc3)nc2c1)N1CCCC1	> 50 µM	> 50 µM	> 50 µM	> 50 µM	> 154		0.325 µM	0.817 µM	18 min	> 154		30 min		4240 nM	3400 nM
